In ChEMBL document CHEMBL4689842, “EUbOPEN Chemogenomics Library wave 1” (2021):

System: U2OS
Assay: Multiplex assay against U2OS
Assay type: toxicity, cell-based
Settings: human
Method in brief: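 At seeding, live cells were stained with Hoechst33342, BioTracker Green Microtubule Cytoskeleton Dye, MitoTracker Red and Annexin V Alexa Fluor 680. After compound addition they were imaged on a CQ1 microscope at 37°C and 5% CO2, and CellPathfinder machine-learning gating sorted them into Hoechst high-intensity objects or normal cells, with normal cells further split into healthy, pyknosed or fragmented nuclei and pyknosed cells into mitotic or apoptotic. Tubulin, mitochondrial-mass and membrane-permeability phenotypes are given as per cents of cells with healthy nuclei.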

[1] = 12 h, 1 µM, compound concentration 1 uM, replicate 1
[2] = 12 h, 1 µM, compound concentration 1 uM, replicate 2
[3] = 12 h, 10 µM, compound concentration 10 uM, replicate 1
[4] = 12 h, 10 µM, compound concentration 10 uM, replicate 2
[5] = 24 h, 1 µM, compound concentration 1 uM, replicate 1
[6] = 24 h, 1 µM, compound concentration 1 uM, replicate 2
[7] = 24 h, 10 µM, compound concentration 10 uM, replicate 1
[8] = 24 h, 10 µM, compound concentration 10 uM, replicate 2
[9] = 48 h, 1 µM, compound concentration 1 uM, replicate 1
[10] = 48 h, 1 µM, compound concentration 1 uM, replicate 2
[11] = 48 h, 10 µM, compound concentration 10 uM, replicate 1
[12] = 48 h, 10 µM, compound concentration 10 uM, replicate 2

CN1C2CCC1CC(OC(c1ccc(F)cc1)c1ccc(F)cc1)C2.Cl (stereo not given)
Population Apoptotic (%) [1]: 45%
Population Fragmented Nuclei (%) [1]: 8%
Population Healthy Nuclei (%) [1]: 80%
Population Hoechst High Intensity Objects (%) [1]: 4%
Population Membrane Permeable-Phenotype (%) [1]: 2%
Population Mitochondria Different-Phenotype (%) [1]: 11%
Population Mitotic Cells (%) [1]: 54%
Population Normal (%) [1]: 95%
Population Pyknosed Nuclei (%) [1]: 10%
Total Cell Count [1]: 223
Population Apoptotic (%) [2]: 100%
Population Fragmented Nuclei (%) [2]: 5%
Population Healthy Nuclei (%) [2]: 92%
Population Hoechst High Intensity Objects (%) [2]: 2%
Population Membrane Permeable-Phenotype (%) [2]: 3%
Population Mitochondria Different-Phenotype (%) [2]: 4%
Population Mitotic Cells (%) [2]: 0%
Population Normal (%) [2]: 97%
Population Pyknosed Nuclei (%) [2]: 1%
Population Tubulin-Different-Phenotype (%) [2]: 8%
Total Cell Count [2]: 69
Population Apoptotic (%) [3]: 56%
Population Fragmented Nuclei (%) [3]: 15%
Population Healthy Nuclei (%) [3]: 68%
Population Hoechst High Intensity Objects (%) [3]: 4%
Population Membrane Permeable-Phenotype (%) [3]: 4%
Population Mitochondria Different-Phenotype (%) [3]: 81%
Population Mitotic Cells (%) [3]: 43%
Population Normal (%) [3]: 95%
Population Pyknosed Nuclei (%) [3]: 15%
Population Tubulin-Different-Phenotype (%) [3]: 54%
Total Cell Count [3]: 151
Population Apoptotic (%) [4]: 80%
Population Fragmented Nuclei (%) [4]: 8%
Population Healthy Nuclei (%) [4]: 78%
Population Hoechst High Intensity Objects (%) [4]: 6%
Population Membrane Permeable-Phenotype (%) [4]: 10%
Population Mitochondria Different-Phenotype (%) [4]: 89%
Population Mitotic Cells (%) [4]: 20%
Population Normal (%) [4]: 93%
Population Pyknosed Nuclei (%) [4]: 13%
Population Tubulin-Different-Phenotype (%) [4]: 49%
Total Cell Count [4]: 78
Population Apoptotic (%) [5]: 50%
Population Fragmented Nuclei (%) [5]: 7%
Population Healthy Nuclei (%) [5]: 84%
Population Hoechst High Intensity Objects (%) [5]: 3%
Population Membrane Permeable-Phenotype (%) [5]: 1%
Population Mitochondria Different-Phenotype (%) [5]: 6%
Population Mitotic Cells (%) [5]: 50%
Population Normal (%) [5]: 96%
Population Pyknosed Nuclei (%) [5]: 7%
Population Tubulin-Different-Phenotype (%) [5]: 3%
Total Cell Count [5]: 305
Population Apoptotic (%) [6]: 20%
Population Fragmented Nuclei (%) [6]: 3%
Population Healthy Nuclei (%) [6]: 90%
Population Hoechst High Intensity Objects (%) [6]: 2%
Population Membrane Permeable-Phenotype (%) [6]: 4%
Population Mitochondria Different-Phenotype (%) [6]: 4%
Population Mitotic Cells (%) [6]: 80%
Population Normal (%) [6]: 97%
Population Pyknosed Nuclei (%) [6]: 6%
Population Tubulin-Different-Phenotype (%) [6]: 8%
Total Cell Count [6]: 82
Population Apoptotic (%) [7]: 62%
Population Fragmented Nuclei (%) [7]: 15%
Population Healthy Nuclei (%) [7]: 65%
Population Hoechst High Intensity Objects (%) [7]: 7%
Population Membrane Permeable-Phenotype (%) [7]: 0%
Population Mitochondria Different-Phenotype (%) [7]: 71%
Population Mitotic Cells (%) [7]: 37%
Population Normal (%) [7]: 92%
Population Tubulin-Different-Phenotype (%) [7]: 30%
Total Cell Count [7]: 196
Population Apoptotic (%) [8]: 80%
Population Fragmented Nuclei (%) [8]: 16%
Population Healthy Nuclei (%) [8]: 64%
Population Hoechst High Intensity Objects (%) [8]: 3%
Population Membrane Permeable-Phenotype (%) [8]: 6%
Population Mitochondria Different-Phenotype (%) [8]: 78%
Population Mitotic Cells (%) [8]: 20%
Population Normal (%) [8]: 96%
Population Pyknosed Nuclei (%) [8]: 19%
Population Tubulin-Different-Phenotype (%) [8]: 25%
Total Cell Count [8]: 107
Population Apoptotic (%) [9]: 33%
Population Fragmented Nuclei (%) [9]: 6%
Population Healthy Nuclei (%) [9]: 87%
Population Hoechst High Intensity Objects (%) [9]: 1%
Population Membrane Permeable-Phenotype (%) [9]: 2%
Population Mitochondria Different-Phenotype (%) [9]: 6%
Population Mitotic Cells (%) [9]: 66%
Population Normal (%) [9]: 98%
Population Pyknosed Nuclei (%) [9]: 6%
Population Tubulin-Different-Phenotype (%) [9]: 5%
Total Cell Count [9]: 477
Population Apoptotic (%) [10]: 0%
Population Fragmented Nuclei (%) [10]: 1%
Population Healthy Nuclei (%) [10]: 97%
Population Hoechst High Intensity Objects (%) [10]: 2%
Population Membrane Permeable-Phenotype (%) [10]: 5%
Population Mitochondria Different-Phenotype (%) [10]: 16%
Population Mitotic Cells (%) [10]: 100%
Population Normal (%) [10]: 97%
Population Pyknosed Nuclei (%) [10]: 0%
Population Tubulin-Different-Phenotype (%) [10]: 7%
Total Cell Count [10]: 119
Population Apoptotic (%) [11]: 64%
Population Fragmented Nuclei (%) [11]: 20%
Population Healthy Nuclei (%) [11]: 63%
Population Hoechst High Intensity Objects (%) [11]: 5%
Population Membrane Permeable-Phenotype (%) [11]: 1%
Population Mitochondria Different-Phenotype (%) [11]: 44%
Population Mitotic Cells (%) [11]: 35%
Population Normal (%) [11]: 94%
Population Pyknosed Nuclei (%) [11]: 15%
Population Tubulin-Different-Phenotype (%) [11]: 17%
Total Cell Count [11]: 249
Population Apoptotic (%) [12]: 77%
Population Fragmented Nuclei (%) [12]: 16%
Population Healthy Nuclei (%) [12]: 75%
Population Hoechst High Intensity Objects (%) [12]: 6%
Population Membrane Permeable-Phenotype (%) [12]: 18%
Population Mitochondria Different-Phenotype (%) [12]: 56%
Population Mitotic Cells (%) [12]: 22%
Population Normal (%) [12]: 93%
Population Pyknosed Nuclei (%) [12]: 7%
Population Tubulin-Different-Phenotype (%) [12]: 27%
Total Cell Count [12]: 127
